Data from ChEMBL document CHEMBL1149906, “Perennisosides I-VII, acylated triterpene saponins with antihyperlipidemic activities from the flowers of Bellis perennis” (2008).

Experiments:
Type in all cases: functional
Mus musculus [1] = experiment: Inhibition of serum triglyceride elevation in olive oil-treated ddY mouse at 500 mg/kg, po after 2 hrs
Mus musculus [2] = experiment: Inhibition of serum triglyceride elevation in olive oil-treated ddY mouse at 500 mg/kg, po after 6 hrs
Mus musculus [3] = experiment: Inhibition of serum triglyceride elevation in olive oil-treated ddY mouse at 125 mg/kg, po after 4 hrs
Mus musculus [4] = experiment: Inhibition of serum triglyceride elevation in olive oil-treated ddY mouse at 250 mg/kg, po after 4 hrs
Mus musculus [5] = experiment: Inhibition of serum triglyceride elevation in olive oil-treated ddY mouse at 250 mg/kg, po after 2 hrs
Mus musculus [6] = experiment: Inhibition of serum triglyceride elevation in olive oil-treated ddY mouse at 250 mg/kg, po after 6 hrs
Mus musculus [7] = experiment: Inhibition of serum triglyceride elevation in olive oil-treated ddY mouse at 125 mg/kg, po after 6 hrs
Mus musculus [8] = experiment: Inhibition of serum triglyceride elevation in olive oil-treated ddY mouse at 500 mg/kg, po after 4 hrs
Mus musculus [9] = experiment: Inhibition of serum triglyceride elevation in olive oil-treated ddY mouse at 125 mg/kg, po after 2 hrs
Mus musculus [10] = experiment: Inhibition of serum triglyceride elevation in olive oil-treated ddY mouse at 12.5 mg/kg, po after 4 hrs
Mus musculus [11] = experiment: Inhibition of serum triglyceride elevation in olive oil-treated ddY mouse at 25 mg/kg, po after 6 hrs
How it was run: (§1)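 Male ddY mice (25–30 g) fasted 24–26 h with free access to water, kept conscious. Test sample given orally, then olive oil 5 mL/kg po 30 min later. Blood drawn from the infraorbital venous plexus 2, 4 and 6 h after the olive oil. Serum TG measured by an enzymatic kit; n = 6 per group; means ± SEM.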

Mus musculus [12] = experiment: Inhibition of serum triglyceride elevation in olive oil-treated ddY mouse at 12.5 mg/kg, po after 6 hrs
Mus musculus [13] = experiment: Inhibition of serum triglyceride elevation in olive oil-treated ddY mouse at 12.5 mg/kg, po after 2 hrs
Mus musculus [14] = experiment: Inhibition of serum triglyceride elevation in olive oil-treated ddY mouse at 25 mg/kg, po after 4 hrs; how it was run: as §1
Mus musculus [15] = experiment: Inhibition of serum triglyceride elevation in olive oil-treated ddY mouse at 25 mg/kg, po after 2 hrs; how it was run: as §1
Mus musculus [16] = experiment: Inhibition of serum triglyceride elevation in olive oil-treated ddY mouse at 6.25 mg/kg, po after 6 hrs
Mus musculus [17] = experiment: Inhibition of serum triglyceride elevation in olive oil-treated ddY mouse at 6.25 mg/kg, po after 2 hrs
Mus musculus [18] = experiment: Inhibition of serum triglyceride elevation in olive oil-treated ddY mouse at 6.25 mg/kg, po after 4 hrs
Mus musculus [19] = experiment: Inhibition of serum triglyceride elevation in olive oil-treated ddY mouse at 100 mg/kg, po after 6 hrs; how it was run: as §1
Mus musculus [20] = experiment: Inhibition of serum triglyceride elevation in olive oil-treated ddY mouse at 100 mg/kg, po after 2 hrs; how it was run: as §1
Mus musculus [21] = experiment: Inhibition of serum triglyceride elevation in olive oil-treated ddY mouse at 100 mg/kg, po after 4 hrs; how it was run: as §1
Mus musculus [22] = experiment: Inhibition of serum triglyceride elevation in olive oil-treated ddY mouse at 50 mg/kg, po after 6 hrs; how it was run: as §1
Mus musculus [23] = experiment: Inhibition of serum triglyceride elevation in olive oil-treated ddY mouse at 50 mg/kg, po after 4 hrs; how it was run: as §1
Mus musculus [24] = experiment: Inhibition of serum triglyceride elevation in olive oil-treated ddY mouse at 50 mg/kg, po after 2 hrs; how it was run: as §1

Compound | Activity (Mus musculus [11]) [mg/dL] | Activity (Mus musculus [14]) [mg/dL] | Activity (Mus musculus [15]) [mg/dL] | Activity (Mus musculus [19]) [mg/dL] | Activity (Mus musculus [20]) [mg/dL] | Activity (Mus musculus [21]) [mg/dL] | Activity (Mus musculus [22]) [mg/dL] | Activity (Mus musculus [23]) [mg/dL] | Activity (Mus musculus [24]) [mg/dL] | other results
CCOC(=O)C(C)(C)Oc1ccc(Cl)cc1 [CLOFIBRATE] |  |  |  |  |  |  |  |  |  | Activity (Mus musculus [1]): 318.2 mg/dL; Activity (Mus musculus [2]): 373.5 mg/dL; Activity (Mus musculus [3]): 295 mg/dL; Activity (Mus musculus [4]): 340.5 mg/dL; Activity (Mus musculus [5]): 441.2 mg/dL; Activity (Mus musculus [6]): 443.3 mg/dL; Activity (Mus musculus [7]): 333.4 mg/dL; Activity (Mus musculus [8]): 239.7 mg/dL; Activity (Mus musculus [9]): 377.5 mg/dL
CCCCCCCCCCC[C@@H](C[C@@H]1OC(=O)[C@H]1CCCCCC)OC(=O)[C@H](CC(C)C)NC=O [ORLISTAT] | 140.1 | 132.2 | 158.9 |  |  |  |  |  |  | Activity (Mus musculus [10]): 176 mg/dL; Activity (Mus musculus [12]): 189.7 mg/dL; Activity (Mus musculus [13]): 187.9 mg/dL; Activity (Mus musculus [16]): 155.6 mg/dL; Activity (Mus musculus [17]): 266.4 mg/dL; Activity (Mus musculus [18]): 179.3 mg/dL
CC(=O)OC[C@H]1O[C@@H](OC(=O)[C@]23CCC(C)(C)C[C@H]2C2=CC[C@@H]4[C@@]5(C)C[C@H](O)[C@H](O)[C@@](C)(COC(C)=O)[C@@H]5CC[C@@]4(C)[C@]2(C)CC3)[C@H](O[C@@H]2O[C@@H](C)[C@H](O)[C@@H](O)[C@H]2O)[C@@H](O[C@@H]2O[C@H](CO)[C@H](O)[C@H](O)[C@H]2O)[C@@H]1O [PERENNISOSIDE II] | 87 | 147 | 204.6 | 80.6 | 179.4 | 155.6 | 104.6 | 180.4 | 232.5 | 
CC(=O)OC[C@H]1O[C@@H](OC(=O)[C@]23CCC(C)(C)C[C@H]2C2=CC[C@@H]4[C@@]5(C)C[C@H](O)[C@H](O)[C@@](C)(COC(C)=O)[C@@H]5CC[C@@]4(C)[C@]2(C)CC3)[C@H](O[C@@H]2O[C@@H](C)[C@H](O)[C@@H](O)[C@H]2O)[C@@H](O[C@@H]2O[C@H](CO)[C@@H](O)[C@H](O)[C@H]2O)[C@@H]1O [PERENNISOSIDE I] | 222.7 | 357.7 | 337 | 208.2 | 135.7 | 278.7 | 203.7 | 355.8 | 326.9 | 
